Consider five compounds from ChEMBL document CHEMBL2177081, “Orally active metabotropic glutamate subtype 2 receptor positive allosteric modulators: structure-activity relationships and assessment in a rat model of nicotine dependence” (J Med Chem, 2012).

The structures appear in SMILES notation.

For data set [1], the system named is Rattus norvegicus. The experiment in a line: Cmax in rat at 10 mg/kg, po. Further details: dose 10 mg/kg, route oral. The conditions noted are these: in vivo. The format is ADME, organism-based. The gist of the method: (§1)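 Sodium salts were given to rats by oral dose at 10 mg/kg in sterile water, with n = 3 or 5 animals per compound. Plasma concentration was measured over time to give Cmax, Tmax, terminal half-life and oral bioavailability (F). Brain and plasma were taken at or near Tmax.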

In data set [2] the test system is Rattus norvegicus. The experiment in a line: AUC (0 to t) in rat at 2 mg/kg, iv. The format is ADME, organism-based, Plasma. Particulars: in vivo. Also on record: dose 2 mg/kg, route intravenous.
Data set [3] has as its system Rattus norvegicus. Kind of data set: Volume of distribution in rat at 2 mg/kg, iv. The format is ADME, organism-based. Also on record: dose 2 mg/kg, route intravenous. Particulars: in vivo. The gist of the method: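 Intravenous dose of 2 mg/kg in rats, given as sodium salt in sterile water; plasma PK parameters including volume of distribution.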
Data set [4] concerns Rattus norvegicus. The experiment in a line: Cmax in rat at 2 mg/kg, iv. It counts as ADME, organism-based. Also on record: dose 2 mg/kg, route intravenous. Particulars: in vivo. The procedure, abridged:
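Rats received sodium salts intravenously at 2 mg/kg in sterile water. Cmax is the maximum compound concentration detected in plasma, and terminal half-life was derived from the plasma concentration–time profile.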

Data set [5] relates to Rattus norvegicus. The experiment in a line: Oral bioavailability in rat at 10 mg/kg. It counts as ADME, organism-based. Particulars: in vivo. The procedure, abridged: as §1
The test system of data set [6] is Rattus norvegicus. Kind of data set: AUC (0 to t) in rat at 10 mg/kg, po. The conditions noted are these: in vivo. Also on record: dose 10 mg/kg, route oral. The format is ADME, organism-based, Plasma. The procedure, abridged:
(§2)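 Sodium salt given orally at 10 mg/kg in sterile water to rats, n = 3 (n = 5 for one compound). Plasma was sampled over time for Cmax, Tmax, AUC(0–t), t1/2 and oral bioavailability. Brain and plasma were harvested at or near Tmax to measure levels and the brain:plasma ratio.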

Data set [7] has as its system Rattus norvegicus. The experiment in a line: Volume of distribution in rat at 10 mg/kg, po. It counts as ADME, organism-based. Also on record: dose 10 mg/kg, route oral. Particulars: in vivo. The procedure, abridged: (§3)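 Rats dosed orally at 10 mg/kg as sodium salts in sterile water, n = 3 (n = 5 for one compound). Plasma sampled for PK parameters; brain and plasma harvested at or near Tmax for levels and brain:plasma ratio.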

The subject of data set [8] is Rattus norvegicus. The experiment in a line: Ratio of drug level in brain to plasma in rat at 10 mg/kg, po.
A further data set has as its system Brain. Kind of data set: Drug level in rat brain at 10 mg/kg, po. Also on record: dose 10 mg/kg, route oral. The conditions noted are these: in vivo, read-out: Drug uptake. It counts as ADME, organism-based. The gist of the method: as §2
The subject of a further data set is Plasma. Kind of data set: Plasma concentration in rat at 10 mg/kg, po. The format is ADME, organism-based. Also on record: dose 10 mg/kg, route oral. Particulars: in vivo. The gist of the method:
as §3

Data set [9] concerns Rattus norvegicus. Kind of data set: Tmax in rat at 10 mg/kg, po. The format is ADME, organism-based. Also on record: dose 10 mg/kg, route oral. Particulars: in vivo.
The test system of data set [10] is Rattus norvegicus. Kind of data set: AUC (0 to t) in rat at 10 mg/kg, ip. The format is ADME, organism-based, Plasma. Also on record: dose 10 mg/kg, route intraperitoneal. The conditions noted are these: in vivo.
Data set [11] has as its system Rattus norvegicus. The experiment in a line: Volume of distribution in rat at 10 mg/kg, ip. It counts as ADME, organism-based. Also on record: dose 10 mg/kg, route intraperitoneal. Particulars: in vivo. The gist of the method:
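Intraperitoneal dose of 10 mg/kg in rats, given as sodium salt in sterile water; plasma PK parameters including volume of distribution.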

For data set [12], the system named is Rattus norvegicus. Kind of data set: (§4) Cmax in rat at 10 mg/kg, ip. It counts as ADME, organism-based. Also on record: dose 10 mg/kg, route intraperitoneal. Particulars: in vivo. The procedure, abridged:
(§5)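 Intraperitoneal dosing in rats at 10 mg/kg, sodium salt form, sterile water vehicle. Cmax is the maximum compound concentration detected in plasma, and terminal half-life was derived from the plasma profile.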

Data set [13] is described as follows: as §4. The format is ADME, organism-based. Particulars: in vivo. Further details: dose 10 mg/kg, route intraperitoneal. The gist of the method:
as §5

The Cmax is the maximum level reached in the sampled fluid or tissue. The term Tmax denotes the time from dosing to the highest level.

Regarding `O=C([O-])c1cc(-c2cccc(COc3ccc4c(c3)CN(C3CCCC3)C4=O)c2)ccc1Cl.[Na+]`, the Cmax in the data set on Rattus norvegicus [1] was determined as 3000 nM; in the data set with Rattus norvegicus [4], 28200 nM. Moreover, the AUCt in the data set with Rattus norvegicus [2] came out at 11.8 µM·h; with Rattus norvegicus [6], 42.5 µM·h. In addition, the values for the Vd with Rattus norvegicus [3] and with Rattus norvegicus [7] were 0.6 mL and 3 mL, respectively. In the data set on Rattus norvegicus [5], this compound showed an F of 71.4%. The BPR with Rattus norvegicus [8] is 0.039.

On to `O=C([O-])c1cc(-c2cccc(COc3ccc4c(c3)CN(C3CCCC3)C4=O)c2)ccc1O.[Na+]`, for which the Cmax with Rattus norvegicus [1] came out at 1600 nM; in the data set on Rattus norvegicus [4] it was 3900 nM. The figures for the AUCt with Rattus norvegicus [2] and in the data set with Rattus norvegicus [6] were 2.57 µM·h and 7.1 µM·h, respectively. In addition, the Vd in the data set on Rattus norvegicus [3] came to 4.3 mL; in the data set with Rattus norvegicus [7], 28 mL. The concentration with Brain worked out at 7.1 nM; in the data set with Plasma it was 210 nM. The same compound showed a F in the data set on Rattus norvegicus [5] of 109.2%. Further, the Tmax with Rattus norvegicus [9] worked out at 30 min. The BPR in the data set on Rattus norvegicus [8] was 0.0335.

For the compound `COc1ccc(C(=O)[O-])cc1-c1cccc(COc2ccc3c(c2)CN(C2CCCC2)C3=O)c1.[Na+]`, the Cmax with Rattus norvegicus [1] came to 4000 nM; with Rattus norvegicus [4], 5600 nM. In addition, the figures for the AUCt in the data set with Rattus norvegicus [2] and with Rattus norvegicus [6] were 6.7 µM·h and 12 µM·h, respectively. The Vd in the data set with Rattus norvegicus [3] came out at 4620 mL; in the data set with Rattus norvegicus [7], 10875.2 mL. Moreover, the concentration was determined as 180 nM with Brain and 1460 nM in the data set with Plasma. The compound further returned a F with Rattus norvegicus [5] of 84.8%. The Tmax in the data set with Rattus norvegicus [9] turned out to be 30 min. The BPR with Rattus norvegicus [8] came out at 0.13.

Take `O=C([O-])c1cc(-c2cccc(-c3ccc4c(c3)CN(C3CCCC3)C4=O)c2)ccc1Cl.[Na+]`: the peak concentration (Cmax) in the data set with Rattus norvegicus [1] was 400 nM; in the data set with Rattus norvegicus [12], 2000 nM. The AUCt came to 3.23 µM·h in the data set on Rattus norvegicus [10] and 2.67 µM·h with Rattus norvegicus [6]. The figures for the Vd in the data set on Rattus norvegicus [11] and in the data set with Rattus norvegicus [7] were 21.2 mL and 96.2 mL, respectively. Besides, the Tmax with Rattus norvegicus [9] amounted to 30 min.

As for `O=C([O-])c1cc(-c2cccc(COc3ccc4c(=O)n(C5CC5)sc4c3)c2)ccc1Cl.[Na+]`, the results for the Cmax (in the data set on Rattus norvegicus [1]; in data set [13]) were 8500 nM and 9600 nM, respectively. The AUCt in the data set with Rattus norvegicus [10] was 25.8 µM·h; in the data set with Rattus norvegicus [6] it was 61.5 µM·h. Moreover, the Vd in the data set with Rattus norvegicus [11] came to 2.4 mL; in the data set on Rattus norvegicus [7], 4.1 mL. For the same compound, the concentration in the data set with Brain turned out to be 30 nM; in the data set on Plasma, 800 nM. The Tmax in the data set on Rattus norvegicus [9] is recorded as 60 min. The BPR in the data set with Rattus norvegicus [8] turned out to be 0.04.
